In assay [1] the target is T1, Lethal factor (Bacillus anthracis, UniProt P15917).
T1 sequence (P15917 whole entry): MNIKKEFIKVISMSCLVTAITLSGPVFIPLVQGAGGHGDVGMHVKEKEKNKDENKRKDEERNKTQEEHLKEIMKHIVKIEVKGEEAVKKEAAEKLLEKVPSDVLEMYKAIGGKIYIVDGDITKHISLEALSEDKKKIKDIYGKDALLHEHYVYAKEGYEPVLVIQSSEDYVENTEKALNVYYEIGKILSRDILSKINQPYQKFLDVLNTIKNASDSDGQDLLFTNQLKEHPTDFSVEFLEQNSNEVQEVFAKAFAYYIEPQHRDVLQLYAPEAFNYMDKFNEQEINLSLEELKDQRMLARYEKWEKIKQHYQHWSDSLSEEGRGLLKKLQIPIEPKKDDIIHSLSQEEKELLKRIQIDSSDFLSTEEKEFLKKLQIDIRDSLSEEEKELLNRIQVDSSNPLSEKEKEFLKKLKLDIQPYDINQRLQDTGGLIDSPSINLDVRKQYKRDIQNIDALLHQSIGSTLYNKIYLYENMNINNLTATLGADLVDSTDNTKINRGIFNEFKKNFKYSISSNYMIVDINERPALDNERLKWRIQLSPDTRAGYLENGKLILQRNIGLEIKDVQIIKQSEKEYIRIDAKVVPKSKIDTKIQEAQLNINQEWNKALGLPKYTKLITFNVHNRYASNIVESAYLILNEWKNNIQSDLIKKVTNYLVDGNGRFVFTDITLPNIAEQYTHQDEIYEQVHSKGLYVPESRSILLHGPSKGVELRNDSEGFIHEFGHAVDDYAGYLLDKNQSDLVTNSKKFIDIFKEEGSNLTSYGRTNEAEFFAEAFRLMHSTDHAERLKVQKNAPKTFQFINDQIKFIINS
Description: Inhibition of recombinant anthrax lethal factor after 30 mins by fluorescence assay.

Assay [2] has as its target Neutrophil collagenase (Homo sapiens) (UniProt P22894). Particulars: at 1 mM.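 Also: recombinant human MMP8 enzyme, percent inhibition read after 30 min.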
Assay [3] has as its target Matrix metalloproteinase-9 (Homo sapiens) (UniProt P14780). Particulars: at 1 mM.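 Also: recombinant human MMP9, activity read after 30 min.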
Assay [4] concerns the target Stromelysin-1 (Homo sapiens) (UniProt P08254). Particulars: at 1 mM.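 Also: recombinant enzyme, inhibition read after a 30 min incubation.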
Assay [5] concerns the target T2, Interstitial collagenase (Homo sapiens) (UniProt P03956).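 Also: recombinant human enzyme, with inhibition measured after 30 min.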
T2 sequence (whole entry): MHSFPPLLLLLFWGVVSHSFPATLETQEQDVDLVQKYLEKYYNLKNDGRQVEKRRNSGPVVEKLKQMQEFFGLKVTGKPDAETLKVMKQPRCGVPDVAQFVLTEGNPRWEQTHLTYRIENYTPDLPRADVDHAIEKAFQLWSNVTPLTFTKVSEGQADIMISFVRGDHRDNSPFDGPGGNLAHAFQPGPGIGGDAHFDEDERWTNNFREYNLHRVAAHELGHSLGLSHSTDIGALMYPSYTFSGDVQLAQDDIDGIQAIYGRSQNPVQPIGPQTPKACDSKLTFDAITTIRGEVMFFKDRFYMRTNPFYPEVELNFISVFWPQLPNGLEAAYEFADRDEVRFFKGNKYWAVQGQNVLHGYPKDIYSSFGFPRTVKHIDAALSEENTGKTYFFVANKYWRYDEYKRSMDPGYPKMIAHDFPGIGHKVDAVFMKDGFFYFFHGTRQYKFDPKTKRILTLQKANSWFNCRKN
Particulars: at 1 mM.

Assay [6] addresses T3, 72 kDa type IV collagenase (Homo sapiens, UniProt P08253). Particulars: at 1 mM.
Target sequence in this assay (P08253 110-660 limits assumed): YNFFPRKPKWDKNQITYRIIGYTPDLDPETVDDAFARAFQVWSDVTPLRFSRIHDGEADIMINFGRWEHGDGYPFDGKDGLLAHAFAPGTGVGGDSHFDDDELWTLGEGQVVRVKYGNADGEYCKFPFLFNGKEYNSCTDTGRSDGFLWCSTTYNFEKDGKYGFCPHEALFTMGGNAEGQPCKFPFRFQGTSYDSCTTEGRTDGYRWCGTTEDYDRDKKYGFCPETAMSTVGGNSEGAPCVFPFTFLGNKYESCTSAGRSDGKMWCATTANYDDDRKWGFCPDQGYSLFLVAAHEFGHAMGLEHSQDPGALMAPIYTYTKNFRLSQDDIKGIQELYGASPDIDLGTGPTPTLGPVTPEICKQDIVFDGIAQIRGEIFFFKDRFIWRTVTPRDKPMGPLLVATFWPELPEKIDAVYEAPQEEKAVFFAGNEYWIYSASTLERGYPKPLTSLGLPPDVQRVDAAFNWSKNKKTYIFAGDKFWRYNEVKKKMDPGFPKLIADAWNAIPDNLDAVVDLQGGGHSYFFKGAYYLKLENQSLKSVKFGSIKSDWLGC
In assay [7] the target is T3, 72 kDa type IV collagenase. Description: Inhibition of human recombinant MMP2 after 30 mins. The method, boiled down:
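Enzyme (1.16 U) preincubated 30 min at 37 °C with fragment in 50 mM HEPES, 10 mM CaCl2, 0.05% Brij-35, pH 7.5. Fluorogenic Mca peptide substrate (4 μM final) then added. Rate of fluorescence increase compared with no-inhibitor control (100%). Single-point 25 μM final for the 8-hydroxyquinoline sublibrary. IC50 fitted to dose-response curves from serial dilutions of DMSO stocks.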
Target sequence in this assay (P08253 whole entry): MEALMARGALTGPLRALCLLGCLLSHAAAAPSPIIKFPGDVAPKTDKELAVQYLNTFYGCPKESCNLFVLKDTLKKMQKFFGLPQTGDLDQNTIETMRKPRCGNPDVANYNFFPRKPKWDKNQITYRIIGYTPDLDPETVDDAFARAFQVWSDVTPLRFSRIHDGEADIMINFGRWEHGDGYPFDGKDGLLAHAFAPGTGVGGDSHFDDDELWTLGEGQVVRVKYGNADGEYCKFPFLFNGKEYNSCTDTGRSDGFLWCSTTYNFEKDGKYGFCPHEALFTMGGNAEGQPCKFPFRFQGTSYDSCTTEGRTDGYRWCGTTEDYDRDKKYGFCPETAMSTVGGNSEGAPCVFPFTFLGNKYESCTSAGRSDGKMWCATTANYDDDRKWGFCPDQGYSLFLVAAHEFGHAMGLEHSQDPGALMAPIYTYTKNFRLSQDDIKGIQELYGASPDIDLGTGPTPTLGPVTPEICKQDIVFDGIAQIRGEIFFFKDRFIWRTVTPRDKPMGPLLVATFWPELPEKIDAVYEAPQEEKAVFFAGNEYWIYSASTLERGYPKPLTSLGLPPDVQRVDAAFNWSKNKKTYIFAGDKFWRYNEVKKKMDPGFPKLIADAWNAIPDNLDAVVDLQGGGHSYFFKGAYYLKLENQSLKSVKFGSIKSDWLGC

The target in assay [8] is T4, Lethal factor (Bacillus anthracis) (UniProt P15917).
T4 sequence (whole entry): T1 sequence (P15917 whole entry)
Particulars: at 1 mM.

Assay [9] deals with T5, Polyunsaturated fatty acid 5-lipoxygenase (Homo sapiens) (UniProt P09917).
T5 sequence (whole entry): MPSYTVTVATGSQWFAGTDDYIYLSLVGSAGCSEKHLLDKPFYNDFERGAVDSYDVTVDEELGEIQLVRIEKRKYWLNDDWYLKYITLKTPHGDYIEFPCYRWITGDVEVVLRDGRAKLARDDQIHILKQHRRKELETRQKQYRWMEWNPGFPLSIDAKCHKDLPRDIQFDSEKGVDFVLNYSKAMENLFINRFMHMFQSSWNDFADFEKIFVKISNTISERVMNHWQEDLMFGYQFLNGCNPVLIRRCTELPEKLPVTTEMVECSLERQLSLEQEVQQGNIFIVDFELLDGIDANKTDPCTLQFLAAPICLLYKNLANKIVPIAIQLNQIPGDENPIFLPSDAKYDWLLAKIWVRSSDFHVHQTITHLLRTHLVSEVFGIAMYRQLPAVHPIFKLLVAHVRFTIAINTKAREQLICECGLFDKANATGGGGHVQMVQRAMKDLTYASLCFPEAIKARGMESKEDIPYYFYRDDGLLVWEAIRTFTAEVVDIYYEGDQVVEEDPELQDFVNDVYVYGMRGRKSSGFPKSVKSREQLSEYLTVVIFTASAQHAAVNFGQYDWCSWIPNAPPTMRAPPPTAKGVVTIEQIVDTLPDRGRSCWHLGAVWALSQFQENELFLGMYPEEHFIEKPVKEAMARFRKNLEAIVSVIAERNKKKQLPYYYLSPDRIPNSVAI
Put plainly: Inhibition of human recombinant 5-lipoxygenase at 1 mM after 10 mins by fluorescence assay.

Assay [10] concerns the target T6, Tyrosinase (Agaricus bisporus) (UniProt O42713).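 Also: inhibition measured at 10 min.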
T6 sequence (whole entry): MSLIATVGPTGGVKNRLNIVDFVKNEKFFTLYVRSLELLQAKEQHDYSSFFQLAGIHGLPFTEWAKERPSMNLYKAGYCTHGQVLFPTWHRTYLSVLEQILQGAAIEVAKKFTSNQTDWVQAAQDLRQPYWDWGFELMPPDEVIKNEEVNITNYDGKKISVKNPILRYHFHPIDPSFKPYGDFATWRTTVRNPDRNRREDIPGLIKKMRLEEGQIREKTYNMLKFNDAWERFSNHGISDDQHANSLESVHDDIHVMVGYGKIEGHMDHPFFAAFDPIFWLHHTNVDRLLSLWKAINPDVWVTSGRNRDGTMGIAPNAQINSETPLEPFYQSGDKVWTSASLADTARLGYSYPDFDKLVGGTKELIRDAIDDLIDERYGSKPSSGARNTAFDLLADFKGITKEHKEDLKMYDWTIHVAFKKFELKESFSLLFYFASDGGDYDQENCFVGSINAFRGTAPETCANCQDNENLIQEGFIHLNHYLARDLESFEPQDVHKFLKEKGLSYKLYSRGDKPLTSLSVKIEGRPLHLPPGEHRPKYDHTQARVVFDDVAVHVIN
Particulars: at 1 mM.

The structures appear in SMILES notation. pIC50: −log10 of the molar value.

Sequence of Neutrophil collagenase (Homo sapiens) (P22894 101-467 limits assumed): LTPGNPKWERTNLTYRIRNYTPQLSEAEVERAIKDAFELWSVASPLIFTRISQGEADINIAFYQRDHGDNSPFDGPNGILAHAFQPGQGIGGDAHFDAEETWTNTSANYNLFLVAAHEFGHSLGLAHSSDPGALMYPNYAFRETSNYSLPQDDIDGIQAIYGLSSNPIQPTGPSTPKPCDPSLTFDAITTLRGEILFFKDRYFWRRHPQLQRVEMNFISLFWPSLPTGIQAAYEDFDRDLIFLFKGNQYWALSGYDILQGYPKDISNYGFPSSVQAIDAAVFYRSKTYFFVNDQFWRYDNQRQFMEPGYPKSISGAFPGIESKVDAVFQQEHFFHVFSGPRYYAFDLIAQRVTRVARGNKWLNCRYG
Sequence of Matrix metalloproteinase-9 (Homo sapiens) (P14780 whole entry): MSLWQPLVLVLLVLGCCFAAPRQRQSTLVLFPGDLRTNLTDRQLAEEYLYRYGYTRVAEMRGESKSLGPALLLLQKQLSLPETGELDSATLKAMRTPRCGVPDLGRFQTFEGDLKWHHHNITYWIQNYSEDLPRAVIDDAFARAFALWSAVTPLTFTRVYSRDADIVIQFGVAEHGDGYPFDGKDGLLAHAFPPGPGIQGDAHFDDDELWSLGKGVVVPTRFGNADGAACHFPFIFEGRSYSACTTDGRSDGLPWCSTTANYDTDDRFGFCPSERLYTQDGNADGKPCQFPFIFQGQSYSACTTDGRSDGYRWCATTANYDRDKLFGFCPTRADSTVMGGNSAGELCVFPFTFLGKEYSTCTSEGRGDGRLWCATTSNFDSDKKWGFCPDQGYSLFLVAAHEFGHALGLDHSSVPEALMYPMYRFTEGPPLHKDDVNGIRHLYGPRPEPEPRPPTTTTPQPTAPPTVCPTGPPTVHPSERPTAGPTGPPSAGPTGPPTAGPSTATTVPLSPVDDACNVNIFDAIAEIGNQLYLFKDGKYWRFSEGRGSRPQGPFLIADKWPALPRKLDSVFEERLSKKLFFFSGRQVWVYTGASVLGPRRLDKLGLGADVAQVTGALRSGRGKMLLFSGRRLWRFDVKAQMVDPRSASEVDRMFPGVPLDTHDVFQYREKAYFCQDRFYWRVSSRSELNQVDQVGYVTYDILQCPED
Sequence of Stromelysin-1 (Homo sapiens) (P08254 100-477 limits assumed): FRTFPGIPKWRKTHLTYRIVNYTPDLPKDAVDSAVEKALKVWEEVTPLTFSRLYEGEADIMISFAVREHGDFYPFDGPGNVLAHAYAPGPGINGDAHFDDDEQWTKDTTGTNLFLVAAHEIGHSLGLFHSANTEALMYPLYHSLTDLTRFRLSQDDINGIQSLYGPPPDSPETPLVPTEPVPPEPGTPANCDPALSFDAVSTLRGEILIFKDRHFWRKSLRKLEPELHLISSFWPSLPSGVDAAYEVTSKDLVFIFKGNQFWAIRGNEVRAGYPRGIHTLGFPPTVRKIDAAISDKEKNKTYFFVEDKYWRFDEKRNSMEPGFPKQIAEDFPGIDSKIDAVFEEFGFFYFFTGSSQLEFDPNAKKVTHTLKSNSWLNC

One may read the pIC50 as the negative decadic logarithm of the IC50, by convention in mol/L. One may read the inhibition as the relative decrease from the control value, in per cent. `Oc1coccc1=S`: the pIC50 is 3.69 in assay [1] and 4.12 in [7]. Also, the inhibition in assay [2] worked out at 102%; in assay [3], 100%; in assay [4] it was 98%; in assay [5], 99%; in [6], 100%; in [8] it was 101%. Also, the values for the inhibition in assay [9] and in assay [10] were 94% and 97%, respectively.

Source of the values: ChEMBL document CHEMBL1649420, “Identifying chelators for metalloprotein inhibitors using a fragment-based approach” (J Med Chem, 2011).
